Source: PubChem
E-selectin induc – induces E-selectin expression in human endothelial cells | P16581 | HUVEC E-selectin immunofluorescence imaging; normalized: neutral wells 0, TNF-alpha wells 100 | activation, % at 7.58 µM | 260,000 tested, 0.37% active | AID 686992;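 active = mean E-selectin-positive cell signal at least 10% of the positive control, reached in at least 60% of replicates, without over 20% cell loss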
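Read-out: % PE-positive cells | Test system: HUVEC | Doses: One compound dose added by pin transfer | Buffer or medium: EGM-2 over gelatin coat | Signal: Immunofluorescence imaging | Benchmarks: TNF-alpha, DMSO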
FGF22 binding – FGF22 (human) thermal shift binding. Q9HCT0. recombinant FGF22 thermal shift, SYPRO orange fluorescence; percent of sucrose octasulfate shift, DMSO zero. activity (Tm shift, normalised), % at 9.99 µM. 340,000 tested, 1.5% active;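 active = mean Tm shift, scaled 0 neutral to 100 positive control, at about 1.3% or above, every replicate too, limit read from the data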
Target sequence (Q9HCT0 whole entry, looked up): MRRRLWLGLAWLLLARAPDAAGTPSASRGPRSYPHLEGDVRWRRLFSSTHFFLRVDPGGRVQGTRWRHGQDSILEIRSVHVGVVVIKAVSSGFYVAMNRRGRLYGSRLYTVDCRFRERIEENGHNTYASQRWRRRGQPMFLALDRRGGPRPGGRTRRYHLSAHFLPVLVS
Env fusion inh – blocks HIV Env-driven cell-cell fusion. HeLa-JRFL Env/CEM21 cell fusion, luciferase. inhibition, % at 12.3 µM. 360,000 tested, 1.1% active;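 active = mean replicate inhibition score of at least 50 and every replicate individually at or above 50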
S100A4 MyoIIA – blocks human S100A4 binding to myosin IIA peptide | P26447 | S100A4/TAMRA-MyoIIA peptide fluorescence polarization | inhibition, % at 10.7 µM | 360,000 tested, 0.14% active;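 active = mean inhibition of at least 70% across replicates, with every replicate also reaching that level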
Target sequence (P26447 whole entry, looked up): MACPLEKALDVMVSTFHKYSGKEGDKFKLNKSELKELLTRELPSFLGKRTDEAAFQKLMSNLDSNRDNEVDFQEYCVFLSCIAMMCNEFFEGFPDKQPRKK
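Material: S100A4 monomer (human). Medium: Calcium-containing HEPES buffer, pH 7.2. Probe or stimulus: labelled myosin peptide probe, 5 nM. Compound dosing: one concentration per compound. Timing: polarization read 5 min after assay mix addition, stable 5–60 min. Benchmarks: DMSO as neutral control, TFP as positive control.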
F508del corr – CFTR F508del correction in bronchial cells; CFBE cells, YFP halide quenching; stimulated with forskolin plus potentiator P3; % fluorescence drop versus neutral controls; activity (quench increase), % at 7.58 µM; 350,000 tested, 0.36% active; AID 720511;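 active = mean added fluorescence quench of at least 8% versus neutral control, with both replicates also reaching 8%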;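 note: cells transiently co-express mutant CFTR-F508del with the halide-sensitive YFP; corrector assay measuring rescue of mutant channel to the surface after 24 h compound exposure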
Hits are given with their value; i = inactive; ? = inconclusive; nt = no result shown. This is a sample that favours compounds with a hit; in the whole collection about 2.7% have one here.

SMILES | E-selectin induc | FGF22 binding | Env fusion inh | S100A4 MyoIIA | F508del corr
CCn1c2ccccc2c2cc(CNCc3ccc(OC)cc3OC)ccc21 | i | i | 56 | i | i
O=C(CCN1CCN(CCO)CC1)Nc1ccc(OCc2ccccc2)cc1 | nt | nt | i | nt | nt
CSC1=C(C#N)C(c2ccccc2Cl)C2=C(N1)c1ccccc1C2=O (stereo not given) | nt | nt | i | nt | nt
CCNC(=O)/C=C/c1ccccc1[N+](=O)[O-] | 30.5 | i | i | i | i
CN(C)Cc1cn(CC[C@@H]2CC[C@@H](N)[C@H](CO)O2)nn1 | i | i | i | i | i
CCN(CC)c1ccc(CNc2nc3ccccc3n2C)cc1 | i | 43 | i | i | i
CC(C)C#Cc1ccc([C@@H]2[C@@H](CO)N3C(=O)CN(C(=O)C4CCCCC4)C[C@H]23)cc1 | i | i | nt | i | i
Cc1ccc(NC(=O)c2ccc(CN3CCc4ccccc4C3)cc2)cc1 | nt | nt | 93 | nt | nt
CCN1C(=O)S/C(=C/c2ccc(Oc3ccc([N+](=O)[O-])cn3)c(OC)c2)C1=O | nt | 43 | i | i | i
CCCNC(=O)[C@@H]1[C@@H](CO)[C@@H]2Cn3c(ccc(-c4ccncc4)c3=O)[C@H]1N2CC1CC1 | i | i | nt | i | i
C[C@@H]1CN([C@@H](C)CO)C(=O)Cc2cc(NS(=O)(=O)c3ccccc3)ccc2O[C@@H]1CN(C)S(=O)(=O)c1ccc(F)cc1 | i | i | i | nt | i
C[C@H]1CN([C@@H](C)CO)C(=O)c2cc(-c3cccnc3)cnc2O[C@@H]1CN(C)C(=O)NC1CCCC1 | i | i | i | i | i
CCC(C)NC(=O)C(Sc1ccccc1)c1ccccc1 (stereo not given) | nt | 43 | i | i | i
CC(Nc1nc(-c2ccc(F)cc2)cs1)c1nc2cc(Cl)c(N3CCCCC3)cc2n1CCOCCO (stereo not given) | i | i | i | i | i
Cc1nn2cc(-c3cccc(Cl)c3)cnc2c1Br | i | i | i | i | 9.5
CCN(C(=O)COC(=O)c1cc2c(s1)CCC(C)C2)c1c(N)n(Cc2ccccc2)c(=O)[nH]c1=O (stereo not given) | nt | i | i | i | i
C[C@H]1CN([C@@H](C)CO)C(=O)Cc2cc(NC(=O)Nc3ccccc3)ccc2O[C@@H]1CN(C)S(=O)(=O)c1ccccc1 | i | i | i | i | i
CCCCN1CC(COCc2ccccc2)Oc2cc(Br)ccc2S1(=O)=O (stereo not given) | nt | i | i | i | i
CN(C(=O)COC(=O)c1ccccc1NC(=O)c1ccco1)C1CCS(=O)(=O)C1 (stereo not given) | nt | i | i | i | i
COc1ccc(-c2nc(CCl)cs2)cc1 | nt | 43 | i | i | i
CO[C@@H]1CN(C)C(=O)c2ccc(NC(=O)C3CC3)cc2OC[C@H](C)N(Cc2cccc(F)c2)C[C@H]1C | i | nt | i | nt | i
C[C@@H]1CN([C@H](C)CO)C(=O)Cc2cc(NS(=O)(=O)c3ccc(F)cc3)ccc2O[C@H]1CN(C)S(=O)(=O)c1ccc(Cl)cc1 | 28.8 | i | i | nt | i
O=C(C[C@@H]1CC[C@@H](NC(=O)C2CCOCC2)[C@H](CO)O1)NCc1ccncc1 | i | nt | nt | i | i
O=C(O)c1cc(N2CCCCC2)nc2ccccc12 | i | 43 | nt | i | i
CCc1cc(-c2nnn(-c3cc(C(C)C)ccc3C)c2CC)ccc1-c1cn(CCc2c[nH]c3ccccc23)nn1 | nt | i | 84.5 | i | i
SMILES | E-selectin induc | FGF22 binding | Env fusion inh | S100A4 MyoIIA | F508del corr
CC(c1ccon1)N(C)Cc1c(C(=O)N(C)Cc2ccccc2)nc2ccccn12 (stereo not given) | nt | 43.1 | i | i | nt
O=C(NCc1ccco1)C1CCCN1C(=O)Nc1cccc(Cl)c1 (stereo not given) | i | 43 | i | i | i
O=C(C[C@H]1CC[C@@H]2[C@H](COC[C@H](O)CN2C(=O)Nc2ccc(F)cc2)O1)NCCc1ccccc1 | i | i | i | i | i
Nc1[nH]c(C(=O)c2ccccc2)c(-c2ccccc2C(F)(F)F)c1C(=O)NCCc1c[nH]c2ccccc12 | i | i | i | i | 9.8
COc1ccc(NC(=O)N(C)C[C@H]2Oc3cc(C#CCC(C)C)ccc3S(=O)(=O)N([C@H](C)CO)C[C@H]2C)cc1 | i | i | nt | i | i
COC(=O)[C@]1(Cc2ccccc2)N[C@H](CN(C)C(=O)c2ccc(C)cc2)[C@@H]2C(=O)N(Cc3ccccc3)C(=O)[C@@H]21 | i | i | i | i | i
COCc1cc(C)nc(NC2CCCCC2)c1C#N | nt | nt | i | nt | nt
COc1ccc(OCCN2C(=O)NC3(CCc4ccccc4C3)C2=O)cc1 (stereo not given) | nt | 44 | i | i | i
CN1C(=O)c2cc(NC(=O)c3ccc(Cl)cc3)ccc2OC[C@@H]2O[C@H](CC(=O)NCc3cccc(F)c3)CC[C@H]21 | i | i | nt | i | 12
COc1cccc(NC(=O)Nc2ccc3c(c2)C(=O)N(C)[C@H]2CC[C@H](CC(=O)O)O[C@H]2CO3)c1 | i | i | i | nt | i
COc1cc(NC(=S)NCc2cccnc2)cc(OC)c1OC | 27 | i | i | i | nt
O=C(COC(=O)/C=C/c1cn(-c2ccccc2)nc1-c1ccc2c(c1)OCCO2)NC1CCS(=O)(=O)C1 (stereo not given) | i | i | i | i | i
Cc1nc2sccn2c1-c1csc(NCc2ccccc2)n1 | nt | nt | 95 | nt | nt
Cc1ccc(C2C(=O)c3ccccc3C2=O)cc1 | i | i | i | i | i
Cc1cc(C)c(S(=O)(=O)NCc2ccc3c(c2)cc(C)n3C)c(C)c1 | nt | i | i | 82.9 | i
O=C(c1cccc(F)c1)N1CC2(C1)[C@H](c1ccccc1)[C@@H](CO)N2C(=O)C1CCCC1 | i | nt | nt | i | i
CCCC(=O)Nc1ccc2c(c1)C(=O)N(C)C[C@@H](OC)[C@@H](C)CN(Cc1ccc(-c3ccccn3)cc1)[C@H](C)CO2 | i | i | nt | i | i
C[C@@H]1CCCCO[C@@H](CN(C)S(=O)(=O)c2cn(C)cn2)[C@H](C)CN([C@H](C)CO)C(=O)c2cc(NC(=O)c3ccccc3)ccc2O1 | i | i | i | i | i
C[C@@H](NC(=O)[C@@H]1[C@@H](CO)[C@@H]2Cn3c(ccc(C4=CCCCC4)c3=O)[C@H]1N2)c1ccccc1 | i | i | nt | i | i
C=CCN=c1scc(-c2ccc(F)cc2)n1/N=C/c1ccccn1 | i | i | i | i | i
CCCCCNc1nc2sc3c(c2c(=O)n1-c1cccc(Cl)c1)CCN(C)C3 | 41.6 | i | i | i | i
C=CCNC(=O)COc1ccc(S(=O)(=O)N2CCCC2)cc1 | nt | i | i | i | i
CCC(=O)Oc1cccc(C(=O)Nc2cccc(NC(=O)c3ccco3)c2)c1 | 38 | i | i | i | i
CN(C[C@@H](Cc1cccc2ccccc12)N(C[C@H](Cc1ccccc1)N(CCc1ccccc1)N=O)N=O)N=O | i | i | i | i | i
CCn1c(SC(C)C(=O)NCC2CCCO2)nc2ccccc21 (stereo not given) | i | i | nt | i | 14.6
CN(C)c1cc[n+](CC(=O)c2ccc(-c3ccccc3)cc2)cc1 | i | i | 64 | i | i
COCCCC1CCN(C(=O)C2CCC(=O)N(CCCc3ccccc3)C2)CC1 (stereo not given) | i | 43 | ? | i | i
O=C(NNc1cccc(Cl)n1)Nc1ccc(F)cc1 | i | 43.8 | i | i | i
COC(=O)c1c(C)cc(O)cc1O | nt | i | nt | i | i
O=C(NCc1ccc(Cl)cc1)C(=O)NCC(c1cccnc1)N1CCN(c2ccc(F)cc2)CC1 (stereo not given) | i | i | 62.4 | i | i
